Experimental findings from ChEMBL document CHEMBL1123413, “Synthesis and biological evaluation of 1-(1,2-benzisothiazol-3-yl)- and (1,2-benzisoxazol-3-yl)piperazine derivatives as potential antipsychotic agents” (J Med Chem, 1986) are described below.

Where only a bound is given, the exact number is not on record here.

A short description of series [1]: Lethal dose after peroral administration in mouse. Format: toxicity, organism-based. The conditions noted are these: in vivo, po.
Series [2] concerns the target Gamma-aminobutyric acid receptor subunit gamma-1 (Rattus norvegicus, UniProt P23574). Nature of the series: Inhibition of [3H]muscimol binding to Gamma-aminobutyric acid (GABA-A) receptor.
The species entered for series [3] is Mus musculus. Nature of the series: Oral effective dose against norepinephrine-induced lethality in mouse. Format: functional. In outline: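 Groups of 10 nonfasted male mice dosed orally with test compound (initial 100 mg/kg) or vehicle (distilled H2O or 0.5% methocel). Active compounds retested at lower doses, 10 mice/dose, for dose response. ED50 by Berkson's method.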

The species entered for series [4] is Mus musculus. The series is described as follows: Oral effective dose against physostigmine-induced lethality in mouse. It counts as functional. In outline: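 Groups of 10 nonfasted male mice dosed orally with test compound (initial 100 mg/kg) or vehicle (distilled H2O or 0.5% methocel). At 30 min, physostigmine given ip at 1.25 mg/kg, and lethality followed for up to 1 h. Active compounds retested at lower doses, 10 mice/dose, for dose response. ED50 by Berkson's method.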

Series [5] is filed under the species Mus musculus. Nature of the series: Oral effective dose against spontaneous motor activity in mouse. Format: functional.
Series [6] is filed under the species Rattus norvegicus. Nature of the series: Oral effective dose against ethanol potentiation in rat. Format: functional. In outline: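 Nonfasted male rats received test drug or vehicle (distilled H2O or 0.5% methocel). EtOH (10 mL of 20% solution/kg, ip) followed at 15, 30, 60 or 120 min post-drug; the vehicle group got it at 15 min. Rats were watched about 10–15 min for loss of righting reflex lasting 1 min. Dose response at peak time used 10/dose; ED50 by Berkson.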

For series [7], the species on record is Rattus norvegicus. The series is described as follows: Oral effective dose against hexobarbatial potentiation in rat. Format: functional. In outline: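 Hexobarbital sodium (40 mg/kg, ip) was given to nonfasted male rats 15, 30, 60 or 120 min after test drug, or 15 min after vehicle (distilled H2O or 0.5% methocel). Loss of righting reflex of 1-min duration was scored over about 10–15 min. Dose response at peak-effect time used 10 rats/dose; ED50 and fiducial limits by Berkson.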

The species named for series [8] is Rattus norvegicus. The series is described as follows: Oral effective dose against spontaneous motor activity in rat. Format: functional.
Series [9] is filed under the species Rattus norvegicus. The series is described as follows: Compound was tested for the inhibition of apomorphine-induced stereotype. Format: functional. In outline: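 In rats, oral test compound was scored for block of apomorphine-induced stereotypy as an in vivo dopamine-system measure. ED50 (mg/kg, po) and fiducial limits by Berkson's method.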

Sequence of Gamma-aminobutyric acid receptor subunit gamma-1 (P23574 whole entry): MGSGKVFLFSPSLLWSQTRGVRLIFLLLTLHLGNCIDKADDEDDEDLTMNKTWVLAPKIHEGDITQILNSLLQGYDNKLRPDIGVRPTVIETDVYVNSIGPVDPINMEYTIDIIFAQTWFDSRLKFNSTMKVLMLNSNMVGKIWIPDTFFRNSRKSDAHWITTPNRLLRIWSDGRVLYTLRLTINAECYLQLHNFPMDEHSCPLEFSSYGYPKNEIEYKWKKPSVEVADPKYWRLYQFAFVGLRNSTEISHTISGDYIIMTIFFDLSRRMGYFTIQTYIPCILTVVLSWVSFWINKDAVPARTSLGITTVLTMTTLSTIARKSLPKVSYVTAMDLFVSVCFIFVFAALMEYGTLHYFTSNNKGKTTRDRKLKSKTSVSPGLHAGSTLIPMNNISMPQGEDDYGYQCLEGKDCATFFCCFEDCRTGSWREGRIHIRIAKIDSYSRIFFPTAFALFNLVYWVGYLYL

As for `CSc1ccc2c(c1)N(CCC1CCCCN1C)c1ccccc1S2` (centres undefined) [THIORIDAZINE], the 50% lethal dose (LD50) (commonly the dose at which mortality reaches 50%) in series [1] stood at 250 mg/kg. Besides, the 50% inhibitory concentration (IC50) (usually the concentration that gives 50% inhibition) in series [2] was more than 1000 nM. The ED50 (as a rule, the midpoint of the dose-response relation) in the series filed under Mus musculus [3] is 2.2 mg/kg; in the series filed under Mus musculus [4], 45 mg/kg; in the series filed under Mus musculus [5] it was 12.8 mg/kg; in the series filed under Rattus norvegicus [6] it was 56 mg/kg; in the series listed under Rattus norvegicus [7], 27.3 mg/kg; in the series filed under Rattus norvegicus [8], 33 mg/kg. In the series listed under Rattus norvegicus [9], the 50% effect level (ED50) was put at a dose of 280 mg/kg.
